Experimental data published in EPA's CvTdb concentration-time database.

Key:
Rat [1] = assay: concentration in kidney after dosing; settings: 864 h; dosed: Perfluorooctane Sulfonate; 20 mg/kg; oral; Male; Harlan Sprague Dawley
Rat [2] = assay: concentration in plasma after dosing; settings: dosed: Perfluorooctane Sulfonate, 2 mg/kg, iv, Female, Harlan Sprague-Dawley
Rat [3] = assay: concentration in plasma after dosing; settings: dosed: Perfluorooctane Sulfonate, 2 mg/kg, iv, Male, F344
Rat [4] = assay: concentration in kidney after dosing; settings: 6 h; dosed: Perfluorooctane Sulfonate; 2 mg/kg; oral; Female; Harlan Sprague Dawley
Rat [5] = assay: concentration in kidney after dosing; settings: 3360 h; dosed: Perfluorooctane Sulfonate; 2 mg/kg; oral; Female; Harlan Sprague Dawley
Rat [6] = assay: concentration in liver after dosing; settings: 6 h; dosed: Perfluorooctane Sulfonate; 2 mg/kg; oral; Female; Harlan Sprague Dawley
Rat [7] = assay: concentration in liver after dosing; settings: 3360 h; dosed: Perfluorooctane Sulfonate; 2 mg/kg; oral; Female; Harlan Sprague Dawley
Rat [8] = assay: concentration in brain after dosing; settings: 24 h; dosed: Perfluorooctane Sulfonate; 2 mg/kg; oral; Female; Harlan Sprague Dawley
Rat [9] = assay: concentration in liver after dosing; settings: 3360 h; dosed: Perfluorooctane Sulfonate; 20 mg/kg; oral; Male; Harlan Sprague Dawley
Rat [10] = assay: concentration in liver after dosing; settings: 6 h; dosed: Perfluorooctane Sulfonate; 2 mg/kg; oral; Female; Harlan Sprague Dawley; remark: listed apart in the source
Rat [11] = assay: concentration in brain after dosing; settings: 1848 h; dosed: Perfluorooctane Sulfonate; 20 mg/kg; oral; Male; Harlan Sprague Dawley
Rat [12] = assay: concentration in plasma after dosing; settings: 864 h; dosed: Perfluorooctane Sulfonate; 2 mg/kg; oral; Female; Harlan Sprague Dawley
Rat [13] = assay: concentration in liver after dosing; settings: 24 h; dosed: Perfluorooctane Sulfonate; 2 mg/kg; oral; Female; Harlan Sprague Dawley
Rat [14] = assay: concentration in plasma after dosing; settings: dosed: Perfluorohexanoic Acid, 80 mg/kg, oral, Male, Harlan Sprague Dawley
Rat [15] = assay: concentration in plasma after dosing; settings: dosed: Perfluorohexanoic Acid, 40 mg/kg, iv, Male, F344
Rat [16] = assay: concentration in liver after dosing; settings: 12 h; dosed: Perfluorohexanoic Acid; 80 mg/kg; oral; Male; Harlan Sprague Dawley
human [17] = assay: concentration in expired air after dosing; settings: dosed: trichloroethylene, 100 ppm, inhalation, duration: 4 hr, person
Method in brief: (§1)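 Data points giving concentration or amount against time came from published in vivo toxicokinetic studies and from two structured collections. PubMed searching, classifier screening and manual review located the studies. Most points were digitised from plot screenshots using WebPlotDigitizer, the rest were copied from tables, and all keep their reported units.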

human [18] = assay: concentration in blood after dosing; settings: dosed: trichloroethylene, 100 ppm, inhalation, duration: 4 hr, person
Method in brief: as §1

Rat [19] = assay: concentration in plasma after dosing; settings: 4 h; dosed: Gemfibrozil; 4.29 mg/kg; oral; Male; Sprague-Dawley
Rat [20] = assay: concentration in plasma after dosing; settings: 2 h; dosed: Gemfibrozil; 4.29 mg/kg; oral; Male; Sprague-Dawley
Rat [21] = assay: concentration in plasma after dosing; settings: 10 min; dosed: Gemfibrozil; 50 mg/kg; oral; Male; Sprague-Dawley
Rat [22] = assay: concentration in plasma after dosing; settings: 24 h; dosed: Gemfibrozil; 100 mg/kg; oral; Male; Sprague-Dawley
Rat [23] = assay: concentration in brain after dosing; settings: 2 min; dosed: 2-Methyltetrahydrofuran; 40 mg/kg; iv; Male; Harlan Sprague Dawley
Rat [24] = assay: concentration in plasma after dosing; settings: 2 min; dosed: 2-Methyltetrahydrofuran; 40 mg/kg; iv; Female; Harlan Sprague Dawley
Rat [25] = assay: concentration in brain after dosing; settings: 7 min; dosed: 2-Methyltetrahydrofuran; 40 mg/kg; iv; Male; Harlan Sprague Dawley
Rat [26] = assay: concentration in plasma after dosing; settings: 0.2 h; dosed: 2-Methyltetrahydrofuran; 40 mg/kg; iv; Male; Harlan Sprague Dawley
Rat [27] = assay: concentration in brain after dosing; settings: 1.5 h; dosed: 2-Methyltetrahydrofuran; 40 mg/kg; iv; Male; Harlan Sprague Dawley
Rat [28] = assay: concentration in brain after dosing; settings: 4 h; dosed: 2-Methyltetrahydrofuran; 40 mg/kg; iv; Female; Harlan Sprague Dawley
Rat [29] = assay: concentration in plasma after dosing; settings: dosed: Fluorotelomer alcohol 8+2, 12 mg/kg, oral, Male, Harlan Sprague Dawley
Rat [30] = assay: concentration in plasma after dosing; settings: dosed: 678-39-7, 12 mg/kg, iv, Male, F344
Rat [31] = assay: concentration in plasma after dosing; settings: dosed: 678-39-7, 12 mg/kg, iv, Male, F344; remark: listed apart in the source
Rat [32] = assay: concentration in plasma after dosing; settings: 3 h; dosed: 678-39-7; 40 mg/kg; iv; Male; F344
Rat [33] = assay: concentration in liver after dosing; settings: 1 h; dosed: Fluorotelomer alcohol 8+2; 80 mg/kg; oral; Female; Harlan Sprague Dawley

O=S(=O)([O-])C(F)(F)C(F)(F)C(F)(F)C(F)(F)C(F)(F)C(F)(F)C(F)(F)C(F)(F)F [Perfluorooctane Sulfonate]
Settings | concentration in brain [ng/g] | concentration in kidney [ng/g] | concentration in liver [ng/g] | concentration in plasma [ng/mL]
Rat [1] | – | 19300 | – | –
Rat [4] | – | 3800 | – | –
Rat [5] | – | 1070 | – | –
Rat [6] | – | – | 27200 | –
Rat [7] | – | – | 2150 | –
Rat [8] | 553 | – | – | –
Rat [9] | – | – | 23900 | –
Rat [10] | – | – | 24500 | –
Rat [11] | 2130 | – | – | –
Rat [12] | – | – | – | 1490
Rat [13] | – | – | 23800 | –

concentration in plasma [ng/mL]
Settings | 5 min | 12 h | 24 h | 1200 h
Rat [2] | 5510 | – | 3580 | 562
Rat [3] | – | 4020 | – | 875

O=C(O)C(F)(F)C(F)(F)C(F)(F)C(F)(F)C(F)(F)F [Perfluorohexanoic Acid]
concentration in plasma [ng/mL]
Settings | 0.25 h | 0.5 h | 12 h | 24 h
Rat [14] | 156000 | – | – | 416
Rat [15] | – | 14500 | 35.7 | –

Settings | concentration in liver [ng/g]
Rat [16] | 2130

ClC=C(Cl)Cl [trichloroethylene]
Settings | concentration in blood [nM] | concentration in expired air [ppm]
human [17], 0.2505 h | – | 6.43
human [17], 0.4903 h | – | 4.4
human [17], 1.01 h | – | 2.66
human [17], 2.009 h | – | 1.42
human [17], 4.008 h | – | 1.29
human [17], 5.993 h | – | 1.15
human [17], 8.005 h | – | 0.514
human [17], 10.04 h | – | 0.377
human [17], 11.99 h | – | 0.34
human [17], 13.99 h | – | 0.738
human [17], 86 s | – | 24.7
human [18], 0 h | 13000 | –
human [18], 0.17 h | 4900 | –
human [18], 0.5 h | 3280 | –
human [18], 1 h | 2200 | –
human [18], 1.5 h | 1680 | –
human [18], 2 h | 1340 | –
human [18], 3 h | 1070 | –
human [18], 4 h | 865 | –
human [18], 6 h | 583 | –
human [18], 8 h | 392 | –
human [18], 10 h | 259 | –

Cc1ccc(C)c(OCCCC(C)(C)C(=O)O)c1 [Gemfibrozil]
Settings | concentration in plasma [ng/mL]
Rat [19] | 238
Rat [20] | 74.1
Rat [21] | 76500
Rat [22] | 1050

CC1CCCO1 (stereo unspecified) [2-Methyltetrahydrofuran]
Settings | concentration in brain [ng/mL] | concentration in plasma [ng/mL]
Rat [23] | 39000 | –
Rat [24] | – | 52500
Rat [25] | 25400 | –
Rat [26] | – | 37600
Rat [27] | 6260 | –
Rat [28] | 185 | –

O=C(O)CCC(F)(F)C(F)(F)C(F)(F)C(F)(F)C(F)(F)C(F)(F)C(F)(F)F [Fluorotelomer acid 7+3]
Settings | concentration in plasma [ng/mL]
Rat [29], 1 h | 650
Rat [29], 24 h | 210
Rat [30], 3 h | 807
Rat [30], 5 min | 11.6
Rat [31], 0.5 h | 127
Rat [31], 9 h | 159

Settings | concentration in liver [ng/g] | concentration in plasma [ng/mL]
Rat [32] | – | 2370
Rat [33] | 1340 | –
